Reference: ChEMBL document CHEMBL1629548, “In vitro activities of tigecycline against clinical isolates of Aeromonas, Vibrio, and Salmonella species in Taiwan” (2008)

Tests used:
Aeromonas hydrophila [1] = assay: Antimicrobial activity against Aeromonas hydrophila assessed as susceptible isolate by FDA method; assay type: functional
How it was run: (§1)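 Susceptibility categories assigned from tigecycline broth microdilution MICs (CLSI method, 0.03–128 μg/ml) using US FDA or EUCAST breakpoints, as named in each line.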

Aeromonas hydrophila [2] = assay: Antimicrobial activity against Aeromonas hydrophila assessed as susceptible isolate by EUCAST method; assay type: functional; how it was run: as §1
Aeromonas hydrophila [3] = assay: Antimicrobial activity against Aeromonas hydrophila assessed as intermediate isolate by FDA method; assay type: functional
How it was run: (§2)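 Tigecycline MICs for clinical isolates (Taiwan) were determined by broth microdilution over 0.03 to 128 μg/ml. A control strain was included, and its MICs had to fall within the recommended range. Susceptible, intermediate and resistant categories were assigned from the MICs using US FDA and EUCAST breakpoints.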

Aeromonas hydrophila [4] = assay: Antimicrobial activity against Aeromonas hydrophila assessed as intermediate isolate by EUCAST method; assay type: functional; how it was run: as §1
Aeromonas caviae [5] = assay: Antimicrobial activity against Aeromonas caviae assessed as susceptible isolate by FDA method; assay type: functional; how it was run: as §2
Aeromonas caviae [6] = assay: Antimicrobial activity against Aeromonas caviae assessed as susceptible isolate by EUCAST method; assay type: functional; how it was run: as §1
Aeromonas caviae [7] = assay: Antimicrobial activity against Aeromonas caviae assessed as intermediate isolate by FDA method; assay type: functional; how it was run: as §1
Aeromonas caviae [8] = assay: Antimicrobial activity against Aeromonas caviae assessed as intermediate isolate by EUCAST method; assay type: functional; how it was run: as §2
Aeromonas caviae [9] = assay: Antimicrobial activity against Aeromonas caviae assessed as resistant isolate by FDA method; assay type: functional; how it was run: as §2
Aeromonas sobria [10] = assay: Antimicrobial activity against Aeromonas sobria assessed as susceptible isolate by FDA method; assay type: functional; how it was run: as §1
Aeromonas sobria [11] = assay: Antimicrobial activity against Aeromonas sobria assessed as susceptible isolate by EUCAST method; assay type: functional; how it was run: as §1
Aeromonas sobria [12] = assay: Antimicrobial activity against Aeromonas sobria assessed as intermediate isolate by FDA method; assay type: functional; how it was run: as §2
Aeromonas sobria [13] = assay: Antimicrobial activity against Aeromonas sobria assessed as intermediate isolate by EUCAST method; assay type: functional; how it was run: as §1
[14] = Antimicrobial activity against Salmonella serotype Choleraesuis assessed as susceptible isolate by FDA method; assay type: functional, Salmonella enterica subsp. enterica serovar Choleraesuis; how it was run: as §2
[15] = Antimicrobial activity against Salmonella serotype Choleraesuis assessed as intermediate isolate by FDA method; assay type: functional, Salmonella enterica subsp. enterica serovar Choleraesuis; how it was run: as §2
[16] = Antimicrobial activity against Salmonella serotype Choleraesuis assessed as intermediate isolate by EUCAST method; assay type: functional, Salmonella enterica subsp. enterica serovar Choleraesuis; how it was run: as §2
[17] = Antimicrobial activity against Salmonella serotype Choleraesuis assessed as resistant isolate by FDA method; assay type: functional, Salmonella enterica subsp. enterica serovar Choleraesuis; how it was run: as §2
[18] = Antimicrobial activity against Salmonella serotype Choleraesuis assessed as resistant isolate by EUCAST method; assay type: functional, Salmonella enterica subsp. enterica serovar Choleraesuis; how it was run: as §2
Salmonella typhimurium [19] = assay: Antimicrobial activity against Salmonella serotype Typhimurium assessed as susceptible isolate by FDA method; assay type: functional, Salmonella enterica subsp. enterica serovar Typhimurium; how it was run: as §1
Salmonella typhimurium [20] = assay: Antimicrobial activity against Salmonella serotype Typhimurium assessed as susceptible isolate by EUCAST method; assay type: functional, Salmonella enterica subsp. enterica serovar Typhimurium; how it was run: as §1
Salmonella typhimurium [21] = assay: Antimicrobial activity against Salmonella serotype Typhimurium assessed as intermediate isolate by FDA method; assay type: functional, Salmonella enterica subsp. enterica serovar Typhimurium; how it was run: as §1
Salmonella typhimurium [22] = assay: Antimicrobial activity against Salmonella serotype Typhimurium assessed as intermediate isolate by EUCAST method; assay type: functional, Salmonella enterica subsp. enterica serovar Typhimurium; how it was run: as §1
Salmonella [23] = assay: Antimicrobial activity against Salmonella serogroup O7 assessed as susceptible isolate by FDA method; assay type: functional; how it was run: as §1
Salmonella [24] = assay: Antimicrobial activity against Salmonella serogroup O7 assessed as susceptible isolate by EUCAST method; assay type: functional; how it was run: as §1
Salmonella [25] = assay: Antimicrobial activity against Salmonella serogroup O7 assessed as intermediate isolate by FDA method; assay type: functional; how it was run: as §1
Salmonella [26] = assay: Antimicrobial activity against Salmonella serogroup O7 assessed as intermediate isolate by EUCAST method; assay type: functional; how it was run: as §1
Salmonella [27] = assay: Antimicrobial activity against Salmonella serogroup O8 assessed as susceptible isolate by FDA method; assay type: functional; how it was run: as §1
Salmonella [28] = assay: Antimicrobial activity against Salmonella serogroup O8 assessed as susceptible isolate by EUCAST method; assay type: functional; how it was run: as §1
Salmonella [29] = assay: Antimicrobial activity against Salmonella serogroup O8 assessed as intermediate isolate by FDA method; assay type: functional; how it was run: as §1
Salmonella [30] = assay: Antimicrobial activity against Salmonella serogroup O8 assessed as intermediate isolate by EUCAST method; assay type: functional; how it was run: as §1
Salmonella [31] = assay: Antimicrobial activity against Salmonella serogroup O9 assessed as susceptible isolate by FDA method; assay type: functional; how it was run: as §1
Salmonella [32] = assay: Antimicrobial activity against Salmonella serogroup O9 assessed as susceptible isolate by EUCAST method; assay type: functional; how it was run: as §1
Salmonella [33] = assay: Antimicrobial activity against Salmonella serogroup O9 assessed as intermediate isolate by FDA method; assay type: functional; how it was run: as §1
Salmonella [34] = assay: Antimicrobial activity against Salmonella serogroup O9 assessed as intermediate isolate by EUCAST method; assay type: functional; how it was run: as §2
Vibrio vulnificus [35] = assay: Antimicrobial activity against Vibrio vulnificus assessed as susceptible isolate by FDA method; assay type: functional; how it was run: as §1
Vibrio vulnificus [36] = assay: Antimicrobial activity against Vibrio vulnificus assessed as susceptible isolate by EUCAST method; assay type: functional; how it was run: as §1
Vibrio vulnificus [37] = assay: Antimicrobial activity against Vibrio vulnificus assessed as intermediate isolate by FDA method; assay type: functional; how it was run: as §1
Vibrio vulnificus [38] = assay: Antimicrobial activity against Vibrio vulnificus assessed as intermediate isolate by EUCAST method; assay type: functional; how it was run: as §2
Vibrio parahaemolyticus [39] = assay: Antimicrobial activity against Vibrio parahaemolyticus assessed as susceptible isolate by FDA method; assay type: functional; how it was run: as §1
Vibrio parahaemolyticus [40] = assay: Antimicrobial activity against Vibrio parahaemolyticus assessed as susceptible isolate by EUCAST method; assay type: functional; how it was run: as §1
Vibrio parahaemolyticus [41] = assay: Antimicrobial activity against Vibrio parahaemolyticus assessed as intermediate isolate by FDA method; assay type: functional; how it was run: as §2
Vibrio parahaemolyticus [42] = assay: Antimicrobial activity against Vibrio parahaemolyticus assessed as intermediate isolate by EUCAST method; assay type: functional; how it was run: as §1
Vibrio cholerae [43] = assay: Antimicrobial activity against Vibrio cholerae non-O1 assessed as susceptible isolate by FDA method; assay type: functional; how it was run: as §2
Vibrio cholerae [44] = assay: Antimicrobial activity against Vibrio cholerae non-O1 assessed as susceptible isolate by EUCAST method; assay type: functional; how it was run: as §2
Vibrio cholerae [45] = assay: Antimicrobial activity against Vibrio cholerae non-O1 assessed as intermediate isolate by FDA method; assay type: functional; how it was run: as §2
Vibrio cholerae [46] = assay: Antimicrobial activity against Vibrio cholerae non-O1 assessed as intermediate isolate by EUCAST method; assay type: functional; how it was run: as §2
Vibrio cholerae [47] = assay: Antimicrobial activity against Vibrio cholerae non-O1 assessed as resistant isolate by FDA method; assay type: functional; how it was run: as §2
Vibrio cholerae [48] = assay: Antimicrobial activity against Vibrio cholerae non-O1 assessed as resistant isolate by EUCAST method; assay type: functional; how it was run: as §2

Measured: Activity

CN(C)c1cc(NC(=O)CNC(C)(C)C)c(O)c2c1C[C@H]1C[C@H]3[C@H](N(C)C)C(O)=C(C(N)=O)C(=O)[C@@]3(O)C(O)=C1C2=O [TIGECYCLINE]
98.4%: Aeromonas caviae [5] | Salmonella typhimurium [20]
1.2%: Aeromonas hydrophila [4]
100%: Aeromonas hydrophila [1] | Aeromonas sobria [10] | Aeromonas sobria [11] | [14] | Salmonella typhimurium [19] | Salmonella [23] | Salmonella [24] | Salmonella [27] | Salmonella [28] | Salmonella [31] | Salmonella [32] | Vibrio vulnificus [35] | Vibrio vulnificus [36] | Vibrio parahaemolyticus [39] | Vibrio parahaemolyticus [40] | Vibrio cholerae [43] | Vibrio cholerae [44]
98.8%: Aeromonas hydrophila [2]
96.8%: Aeromonas caviae [6]
1.6%: Aeromonas caviae [7] | Aeromonas caviae [8] | [16] | Salmonella typhimurium [22]
0%: all other assays above
